Data: ChEMBL document CHEMBL4715798, “Structure-Based Optimization of Multifunctional Agonists for Opioid and Neuropeptide FF Receptors with Potent Nontolerance Forming Analgesic Activities” (J Med Chem, 2016)
Activity calls are given as the source filed them. The rule behind the calls is not given here. Non-standard residues stand in square brackets, D forms with d. Residues, ends and D or L forms follow the SMILES beside them. NMeF = CN[C@@H](Cc1ccccc1)C(=O)O

Key:
[1] = molecular target: T1, Mu-type opioid receptor (Homo sapiens, UniProt P35372); experiment: Agonist activity at mu opioid receptor (unknown origin) expressed in HEK293-A cells assessed as reduction in forskolin-induced cAMP accumulation incubated for 30 mins by competition PKA binding assay; assay type: functional, cell-based
Outline: (§1)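 cAMP functional read-out in transfected cells. Log EC50 ± standard error was obtained by nonlinear regression of data from at least three independent experiments run in duplicate.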

[2] = molecular target: T2, Neuropeptide FF receptor 1 (Homo sapiens, UniProt Q9GZQ6); experiment: Agonist activity at NPFFR1 (unknown origin) expressed in HEK293-A cells assessed as reduction in forskolin-induced cAMP accumulation incubated for 30 mins by competition PKA binding assay relative to Tyr-D-Ala-Gly-Phe-Gln-Pro-Gln-Arg-Phe-NH2; assay type: functional, cell-based; settings: filed as agonist; outline: as §1
[3] = molecular target: T3, Delta-type opioid receptor (Homo sapiens, UniProt P41143); experiment: Agonist activity at delta opioid receptor (unknown origin) expressed in HEK293-A cells assessed as reduction in forskolin-induced cAMP accumulation incubated for 30 mins by competition PKA binding assay relative to Tyr-D-Ala-Gly-Phe-Gln-Pro-Gln-Arg-Phe-NH2; assay type: functional, cell-based; settings: filed as agonist; outline: as §1
[4] = molecular target: T3, Delta-type opioid receptor; experiment: Agonist activity at delta opioid receptor (unknown origin) expressed in HEK293-A cells assessed as reduction in forskolin-induced cAMP accumulation incubated for 30 mins by competition PKA binding assay; assay type: functional, cell-based; outline: as §1
[5] = molecular target: T2, Neuropeptide FF receptor 1; experiment: Agonist activity at NPFFR1 (unknown origin) expressed in HEK293-A cells assessed as reduction in forskolin-induced cAMP accumulation incubated for 30 mins by competition PKA binding assay; assay type: functional, cell-based; outline: as §1
[6] = molecular target: Kappa-type opioid receptor (Homo sapiens, UniProt P41145); experiment: Agonist activity at kappa opioid receptor (unknown origin) expressed in HEK293-A cells assessed as reduction in forskolin-induced cAMP accumulation incubated for 30 mins by competition PKA binding assay; assay type: functional, cell-based; outline: as §1
[7] = molecular target: T4, Neuropeptide FF receptor 2 (Homo sapiens, UniProt Q9Y5X5); experiment: Agonist activity at NPFFR2 (unknown origin) expressed in HEK293-A cells assessed as reduction in forskolin-induced cAMP accumulation incubated for 30 mins by competition PKA binding assay relative to Tyr-D-Ala-Gly-Phe-Gln-Pro-Gln-Arg-Phe-NH2; assay type: functional, cell-based; outline: as §1
[8] = molecular target: T1, Mu-type opioid receptor; experiment: Agonist activity at mu opioid receptor (unknown origin) expressed in HEK293-A cells assessed as reduction in forskolin-induced cAMP accumulation incubated for 30 mins by competition PKA binding assay relative to Tyr-D-Ala-Gly-Phe-Gln-Pro-Gln-Arg-Phe-NH2; assay type: functional, cell-based; settings: filed as agonist; outline: as §1
[9] = molecular target: T4, Neuropeptide FF receptor 2; experiment: Agonist activity at NPFFR2 (unknown origin) expressed in HEK293-A cells assessed as reduction in forskolin-induced cAMP accumulation incubated for 30 mins by competition PKA binding assay; assay type: functional, cell-based; outline: as §1
[10] = system: Mus musculus; experiment: Antinociceptive activity in mouse dosed repeated icv injections for 6 days by radiant heat tail-flick test; assay type: functional; settings: time 6 day
Outline: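 Mice received the same icv dose once daily for 6 days in the radiant heat tail-flick test. Tolerance was judged by comparing the antinociceptive response on day 1 with day 6. Values are mean ± SEM.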

[11] = system: Mus musculus; experiment: Antinociceptive activity in mouse assessed as development of tolerance dosed repeated icv injections for 6 days by radiant heat tail-flick test; assay type: functional, organism-based; settings: time 6.0 day
Outline: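 Tail-flick test in mice. Peptide was given icv once daily for 6 days at a fixed dose. Antinociceptive responses to the same dose on day 1 and day 6 were compared to judge tolerance. Values are mean ± SEM.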

[12] = system: Mus musculus; experiment: Antinociceptive activity in icv dosed mouse assessed as inhibition of phase II flinching behaviors by formalin-induced nociceptive behavioral test; assay type: functional
[13] = species on record: Mus musculus; experiment: Antinociceptive activity in mouse; assay type: functional
[14] = system: Mus musculus; experiment: Antinociceptive activity in icv dosed mouse assessed as inhibition of phase I flinching behaviors by formalin-induced nociceptive behavioral test; assay type: functional
[15] = molecular target: T2, Neuropeptide FF receptor 1; experiment: Agonist activity at NPFFR1 (unknown origin) expressed in HEK293-A cells assessed as reduction in forskolin-induced cAMP accumulation at 10 uM incubated for 30 mins by competition PKA binding assay relative to Tyr-D-Ala-Gly-Phe-Gln-Pro-Gln-Arg-Phe-NH2; assay type: functional, cell-based; outline: as §1

Compound	EC50 ([1]; read-out: EC50) [µM]	Emax [2] [%]	Emax [3] [%]	EC50 [4] [µM]	EC50 ([5]; read-out: EC50) [µM]	EC50 [6] [µM]	Emax ([7]; filed as agonist) [%]	Emax [8] [%]	EC50 ([9]; read-out: EC50) [µM]	ED50 [10] [nmol]	Activity [11]	EC50 ([9]; read-out: pEC50 (converted)) [µM]	EC50 ([5]; read-out: pEC50 (converted)) [µM]	ED50 [12] [pmol]	ED50 [13] [nmol]	ED50 [14] [pmol]	EC50 ([1]; read-out: pEC50 (converted)) [µM]	Emax [15] [%]	Emax [7] [%]
CSCC[C@@H](NC(=O)[C@@H](N)Cc1ccc(O)cc1)C(=O)NCC(=O)N[C@@H](Cc1ccccc1)C(=O)N[C@@H](CCC(N)=O)C(=O)N1CCC[C@H]1C(=O)N[C@@H](CCC(N)=O)C(=O)N[C@@H](CCCNC(=N)N)C(=O)N[C@@H](Cc1ccccc1)C(N)=O	0.424	73.5	84.7	0.114	0.661	1.26	57.9	89.4	0.0413	0.0314	inactive								
N=C(N)NCCC[C@H](NC(=O)[C@H](CCC(N)=O)NC(=O)[C@@H]1CCCN1C(=O)[C@H](CCC(N)=O)NC(=O)[C@H](Cc1ccccc1)NC(=O)CNC(=O)[C@@H](CO)NC(=O)[C@@H](N)Cc1ccc(O)cc1)C(=O)N[C@@H](Cc1ccccc1)C(N)=O	0.563	82.3	84.9	0.118	3.2	1.47	63	97.1	0.254	0.6062	inactive	0.245							
C[C@@H](NC(=O)[C@@H](N)Cc1ccc(O)cc1)C(=O)NCC(=O)N[C@@H](Cc1ccccc1)C(=O)NCC(=O)N1CCC[C@H]1C(=O)N[C@@H](CCC(N)=O)C(=O)N[C@@H](CCCNC(=N)N)C(=O)N[C@@H](Cc1ccccc1)C(N)=O (H-Y[dA]GFGPQRF-NH2)	0.0284	66.8	75.7	0.898	0.881	1.63	56.2	80.4	0.185	0.4172	Active								
CC(C)C[C@H](NC(=O)[C@H](Cc1ccccc1)NC(=O)CNC(=O)[C@@H](C)NC(=O)[C@@H](N)Cc1ccc(O)cc1)C(=O)N1CCC[C@H]1C(=O)N[C@@H](CCC(N)=O)C(=O)N[C@@H](CCCNC(=N)N)C(=O)N[C@@H](Cc1ccccc1)C(N)=O (H-Y[dA]GFLPQRF-NH2)	0.25	68.4	79.1	0.0493	0.0544	0.12	57.3	98.9	0.259	0.1865	Active		0.0537						
CSCC[C@H](NC(=O)[C@H](Cc1ccccc1)NC(=O)CNC(=O)[C@@H](C)NC(=O)[C@@H](N)Cc1ccc(O)cc1)C(=O)N1CCC[C@H]1C(=O)N[C@@H](CCC(N)=O)C(=O)N[C@@H](CCCNC(=N)N)C(=O)N[C@@H](Cc1ccccc1)C(N)=O (H-Y[dA]GFMPQRF-NH2)	0.127	69.2	81.2	0.0388	0.301	0.24	58.4	89.2	0.087	0.2967	Active								
C[C@@H](NC(=O)[C@@H](N)Cc1ccc(O)cc1)C(=O)NCC(=O)N[C@@H](Cc1ccccc1)C(=O)N[C@@H](CCC(N)=O)C(=O)N1CCC[C@H]1C(=O)N[C@@H](CCC(N)=O)C(=O)N[C@@H](CCCNC(=N)N)C(=O)N[C@@H](Cc1ccccc1)C(N)=O (H-Y[dA]GFQPQRF-NH2)	0.308	59.9	82.2	0.587	0.591	0.564	58.4	92.4	0.185	0.533	Active			1140	0.39	120			
C[C@@H](NC(=O)[C@@H](N)Cc1ccc(O)cc1)C(=O)NCC(=O)N[C@@H](Cc1ccccc1)C(=O)N[C@H](C)C(=O)N1CCC[C@H]1C(=O)N[C@@H](CCC(N)=O)C(=O)N[C@@H](CCCNC(=N)N)C(=O)N[C@@H](Cc1ccccc1)C(N)=O (H-Y[dA]GF[dA]PQRF-NH2)	0.249		85.3	0.81			45.9	85.6	5.01	0.3361	Active						0.245	15.1	
CC(C)C[C@@H](NC(=O)[C@H](Cc1ccccc1)NC(=O)CNC(=O)[C@@H](C)NC(=O)[C@@H](N)Cc1ccc(O)cc1)C(=O)N1CCC[C@H]1C(=O)N[C@@H](CCC(N)=O)C(=O)N[C@@H](CCCNC(=N)N)C(=O)N[C@@H](Cc1ccccc1)C(N)=O (H-Y[dA]GF[dL]PQRF-NH2)	0.583		86.4	0.0569				86.3	0.651	0.4367	Active							30.7	37.2
CSCC[C@@H](NC(=O)[C@H](Cc1ccccc1)NC(=O)CNC(=O)[C@@H](C)NC(=O)[C@@H](N)Cc1ccc(O)cc1)C(=O)N1CCC[C@H]1C(=O)N[C@@H](CCC(N)=O)C(=O)N[C@@H](CCCNC(=N)N)C(=O)N[C@@H](Cc1ccccc1)C(N)=O (H-Y[dA]GF[dM]PQRF-NH2)	0.409		78.4	0.12		2.46	70.2	89.7	0.318	0.3986	Active							26.6	
C[C@@H](NC(=O)[C@@H](N)Cc1ccc(O)cc1)C(=O)NCC(=O)N(C)[C@@H](Cc1ccccc1)C(=O)N[C@@H](CCC(N)=O)C(=O)N1CCC[C@H]1C(=O)N[C@@H](CCC(N)=O)C(=O)N[C@@H](CCCNC(=N)N)C(=O)N[C@@H](Cc1ccccc1)C(N)=O (H-Y[dA]G[NMeF]QPQRF-NH2)	0.0201	67.7	84.9	0.157	0.289	0.031	54.5	91.6	0.272	0.3862	Active								
